Tests used:
[1] = biological target: T1, Sigma non-opioid intracellular receptor 1 (Homo sapiens, UniProt Q99720); experiment: In vitro binding affinity for Sigma opioid receptor by displacement of [3H]DTG
[2] = biological target: Histamine H1 receptor (Rattus norvegicus, UniProt P31390); experiment: Displacement of [3H]- pyrilamine from rat brain membrane Histamine H1 receptor
[3] = Binding affinity ratio towards sigma receptor compared to the 5-hydroxytryptamine 1A receptor
[4] = biological target: D(2) dopamine receptor (Rattus norvegicus, UniProt P61169); experiment: Displacement of [3H]- raclopride from rat striatum Dopamine receptor D2
D(2) dopamine receptor, sequence (P61169 whole entry): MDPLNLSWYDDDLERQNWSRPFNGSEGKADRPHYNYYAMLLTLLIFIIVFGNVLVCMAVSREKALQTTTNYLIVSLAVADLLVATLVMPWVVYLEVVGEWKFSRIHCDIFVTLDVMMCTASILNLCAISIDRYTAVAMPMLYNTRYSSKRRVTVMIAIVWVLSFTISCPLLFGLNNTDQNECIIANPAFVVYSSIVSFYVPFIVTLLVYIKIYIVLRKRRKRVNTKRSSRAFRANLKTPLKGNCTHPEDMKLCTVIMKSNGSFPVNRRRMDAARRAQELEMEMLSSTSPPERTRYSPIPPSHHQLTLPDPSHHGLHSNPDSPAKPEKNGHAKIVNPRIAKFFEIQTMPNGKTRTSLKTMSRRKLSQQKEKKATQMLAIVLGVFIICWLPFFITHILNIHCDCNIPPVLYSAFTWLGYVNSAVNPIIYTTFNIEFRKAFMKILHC

[5] = biological target: T2, 5-hydroxytryptamine receptor 1A (Rattus norvegicus, UniProt P19327); experiment: Displacement of […] membrane 5-hydroxytryptamine 1A receptor
T2 sequence (P19327 whole entry): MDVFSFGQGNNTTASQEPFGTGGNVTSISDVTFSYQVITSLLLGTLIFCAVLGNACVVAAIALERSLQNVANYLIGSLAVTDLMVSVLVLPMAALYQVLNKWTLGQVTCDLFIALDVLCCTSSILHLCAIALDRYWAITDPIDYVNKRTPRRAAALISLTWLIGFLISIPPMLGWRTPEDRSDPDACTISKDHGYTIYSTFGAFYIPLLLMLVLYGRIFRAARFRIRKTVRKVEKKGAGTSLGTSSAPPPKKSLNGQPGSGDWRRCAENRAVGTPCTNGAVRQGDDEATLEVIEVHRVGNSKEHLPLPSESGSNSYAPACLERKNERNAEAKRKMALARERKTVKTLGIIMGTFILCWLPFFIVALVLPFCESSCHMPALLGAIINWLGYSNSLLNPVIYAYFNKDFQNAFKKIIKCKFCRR
Method in brief: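 Radioligand displacement on rat brain membranes, run by an external laboratory. [3H]prazosin and [3H]ketanserin were used with cortex, and [3H]-8-OH-DPAT with hippocampus.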

[6] = biological target: T3, Muscarinic acetylcholine receptor M1 (Rattus norvegicus, UniProt P08482); experiment: In vitro binding affinity towards Muscarinic acetylcholine receptor M1 by displacing [3H]- telenzepine from rat brain membrane
T3 sequence (P08482 whole entry): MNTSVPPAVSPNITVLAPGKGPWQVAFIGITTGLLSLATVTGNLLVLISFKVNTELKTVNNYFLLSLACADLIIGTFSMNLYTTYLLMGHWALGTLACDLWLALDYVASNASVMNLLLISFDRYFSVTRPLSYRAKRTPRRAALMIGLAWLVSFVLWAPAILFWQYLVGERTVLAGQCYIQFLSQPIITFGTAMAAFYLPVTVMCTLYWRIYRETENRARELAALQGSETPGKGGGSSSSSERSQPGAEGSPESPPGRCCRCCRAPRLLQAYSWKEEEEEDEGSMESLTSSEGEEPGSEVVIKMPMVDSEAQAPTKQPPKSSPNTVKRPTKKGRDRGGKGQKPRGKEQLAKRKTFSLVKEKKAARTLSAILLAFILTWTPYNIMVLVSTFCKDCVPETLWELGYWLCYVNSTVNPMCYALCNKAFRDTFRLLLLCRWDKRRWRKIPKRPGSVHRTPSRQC

[7] = biological target: T1, Sigma non-opioid intracellular receptor 1; experiment: In vitro binding affinity towards Sigma opioid receptor type 1 by using [3H]- (+)-pentazocine as radioligand
[8] = biological target: Sigma 2 receptor; experiment: In vitro binding affinity towards Sigma opioid receptor type 2 by using [3H]- DTG in the presence of 1 uM (+)- pentazocine
[9] = biological target: T3, Muscarinic acetylcholine receptor M1; experiment: In vitro binding affinity towards Muscarinic acetylcholine receptor M1 by displacing [3H]- telenzepine from rat brain membrane
[10] = biological target: T1, Sigma non-opioid intracellular receptor 1; experiment: Binding affinity ratio between Sigma opioid receptor type 1 and Sigma opioid receptor type 2
Method in brief: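 Selectivity ratio of σ1 to σ2 affinity, determined only for compounds with high affinity at sigma sites. σ1 affinity was measured with (+)-pentazocine and σ2 affinity with DTG as radioligands.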

[11] = organism: Rattus norvegicus; experiment: In vitro binding affinity ratio between Sigma opioid receptor and 5-hydroxytryptamine 1A receptor

T1 sequence (Q99720 whole entry): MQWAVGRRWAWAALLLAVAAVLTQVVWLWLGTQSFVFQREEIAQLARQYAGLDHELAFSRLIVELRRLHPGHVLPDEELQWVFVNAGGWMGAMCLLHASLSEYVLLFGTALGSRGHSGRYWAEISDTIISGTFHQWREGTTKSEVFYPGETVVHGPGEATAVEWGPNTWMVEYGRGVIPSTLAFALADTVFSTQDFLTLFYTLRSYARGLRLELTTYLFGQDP
Histamine H1 receptor, sequence (P31390 whole entry): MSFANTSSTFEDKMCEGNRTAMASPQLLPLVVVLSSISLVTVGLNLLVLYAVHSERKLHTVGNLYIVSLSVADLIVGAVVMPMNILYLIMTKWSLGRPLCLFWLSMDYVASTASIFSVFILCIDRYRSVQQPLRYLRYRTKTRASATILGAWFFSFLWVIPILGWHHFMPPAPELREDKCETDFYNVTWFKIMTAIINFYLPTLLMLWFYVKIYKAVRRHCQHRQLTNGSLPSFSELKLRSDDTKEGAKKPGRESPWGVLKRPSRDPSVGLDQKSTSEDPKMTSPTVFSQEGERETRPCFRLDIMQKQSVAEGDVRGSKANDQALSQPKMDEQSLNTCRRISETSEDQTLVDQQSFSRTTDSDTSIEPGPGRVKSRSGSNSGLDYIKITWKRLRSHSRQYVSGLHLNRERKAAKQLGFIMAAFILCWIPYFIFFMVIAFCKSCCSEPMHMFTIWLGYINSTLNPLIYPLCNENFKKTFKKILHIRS

| Structure (SMILES) | Ki [1] | Ki [2] | Ratio [3] | Ki [4] | Ki [5] | Ki [6] | Ki [7] | Ki [8] | Ki [9] | Ratio [10] | Ratio [11] |
| --- | --- | --- | --- | --- | --- | --- | --- | --- | --- | --- | --- |
| Cn1c(=O)sc2cc(CCN3CCN(Cc4ccc(Cl)cc4Cl)CC3)ccc21 | 0.008 µM | 0.01 µM | 0.08 | 0.1 µM | 0.1 µM |  |  |  |  |  |  |
| C[C@@H]1CN(CCc2ccc3c(c2)sc(=O)n3C)C[C@H](C)N1 | 2 µM | 20 µM | < 0.2 | > 10 µM | > 10 µM | > 10 µM |  |  |  |  |  |
| Cn1c(=O)sc2cc(CCCCN3CCN(Cc4ccccc4)CC3)ccc21 | 0.002 µM | < 0.1 µM |  | 10 µM | 0.04 µM | 10 µM | 0.0372 µM | 0.002 µM |  |  |  |
| Cn1c(=O)sc2cc(CCCCN3CCC(Cc4ccccc4)CC3)ccc21 | 0.005 µM | 0.009 µM | 0.17 | 0.1 µM | 0.03 µM |  |  |  | 0.2 µM |  |  |
| C[C@@H]1CN(CCCCc2ccc3c(c2)sc(=O)n3C)C[C@H](C)N1 | 0.1 µM | > 100 µM | < 0.001 | > 100 µM | > 100 µM | > 100 µM |  |  |  |  |  |
| Cn1c(=O)sc2cc(CCCCN3CCN(Cc4ccc(Cl)c(Cl)c4)CC3)ccc21 | 0.002 µM | 0.009 µM |  | 0.1 µM | 0.3 µM | 0.5 µM | 0.139 µM |  |  | 70 | 0.006 |
| Cn1c(=O)sc2cc(CCCCN3CCC(c4ccccc4)CC3)ccc21 | 0.003 µM | 6 µM | 0.3 | 0.03 µM | 0.01 µM |  |  |  |  |  |  |
| Cn1c(=O)sc2cc(CCN3CCC(Cc4ccccc4)CC3)ccc21 | 0.005 µM | 0.003 µM | 1.25 | > 0.1 µM | 0.004 µM | 0.1 µM |  |  |  |  |  |
| Cn1c(=O)sc2cc(CCN3CCN(Cc4ccccc4)CC3)ccc21 | 0.003 µM | 0.007 µM | 0.1 | > 10 µM | 0.03 µM | 0.5 µM |  |  |  |  |  |
| Cn1c(=O)sc2cc(CCCCN3CCN(Cc4ccc(Cl)cc4Cl)CC3)ccc21 | 0.009 µM | < 0.1 µM | 0.04 | 0.1 µM | 0.2 µM | < 10 µM |  |  |  |  |  |
| Cn1c(=O)sc2cc(CCN3CCC(c4ccccc4)CC3)ccc21 | 0.002 µM | 0.02 µM |  | 1 µM | 0.004 µM | 1 µM | 0.02 µM |  |  | 10 | 0.5 |
| Cn1c(=O)sc2cc(CCN3CCN(Cc4ccc(Cl)c(Cl)c4)CC3)ccc21 | 0.005 µM | 0.04 µM | 0.17 | 0.2 µM | 0.03 µM | 1 µM |  |  |  |  |  |

Source: ChEMBL document CHEMBL1135280, “Synthesis and pharmacological evaluation of 6-piperidino- and 6-piperazinoalkyl-2(3H)-benzothiazolones as mixed sigma/5-HT(1A) ligands” (Bioorg Med Chem Lett, 2002)
